Numbering of substitutions follows the chain as printed. Where two headings read alike, the source gives them in different places.
Columns and labels:
Y314D/Y464D-Ppara = molecular target: T1, Y314D/Y464D-Ppara (Mus musculus, UniProt P23204, Y314D/Y464D); assay type: cell-based; details: Ppara-null astrocytes transduced with lenti-Y314D/Y464D-Ppara, 4 h
T1 sequence (P23204 1-468 Y314D/Y464D): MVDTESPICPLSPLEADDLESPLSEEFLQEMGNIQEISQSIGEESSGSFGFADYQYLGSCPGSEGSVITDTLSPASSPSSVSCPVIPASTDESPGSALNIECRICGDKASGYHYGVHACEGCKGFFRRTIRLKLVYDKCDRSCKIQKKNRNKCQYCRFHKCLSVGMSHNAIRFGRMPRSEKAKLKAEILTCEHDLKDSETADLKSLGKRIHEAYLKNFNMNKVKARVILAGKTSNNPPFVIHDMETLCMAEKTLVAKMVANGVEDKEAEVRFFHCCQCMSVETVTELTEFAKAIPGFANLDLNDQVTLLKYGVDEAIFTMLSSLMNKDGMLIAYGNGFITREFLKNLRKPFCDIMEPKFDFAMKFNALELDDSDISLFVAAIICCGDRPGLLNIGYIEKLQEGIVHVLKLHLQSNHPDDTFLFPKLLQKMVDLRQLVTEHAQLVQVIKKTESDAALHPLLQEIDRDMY

PPRE-luciferase activity = assay type: cell-based, mouse
PPARβ-LBD = molecular target: T2, PPARβ-LBD (Homo sapiens, UniProt Q03181); experiment: GC-MS of hippocampal nuclear extracts after pull-down with GST-PPARβ-LBD; assay type: binding; details: mouse hippocampal nuclear extracts
T2 sequence (Q03181 211-439 limits assumed): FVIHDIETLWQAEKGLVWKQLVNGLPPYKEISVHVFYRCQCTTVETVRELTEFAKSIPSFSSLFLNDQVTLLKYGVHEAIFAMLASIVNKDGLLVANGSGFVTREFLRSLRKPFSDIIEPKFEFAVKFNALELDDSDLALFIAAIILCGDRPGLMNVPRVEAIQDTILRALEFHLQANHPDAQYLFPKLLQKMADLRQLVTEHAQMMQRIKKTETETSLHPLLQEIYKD

primary mouse astrocytes = experiment: MTT cell viability of tk-PPREx3-Luc-transfected astrocytes; assay type: cell-based; details: higher concentrations, 4 h
PPARα [1] = molecular target: T3, PPARα (Mus musculus, UniProt P23204, Y314D); assay type: binding; details: lenti-GFP-Y314D-Ppara-transduced Ppara-null neurons
T3 sequence (P23204 1-468 Y314D): T1 sequence (P23204 1-468 Y314D/Y464D) with D464Y

PPARα [2] = molecular target: T4, PPARα (Mus musculus, UniProt P23204); assay type: binding; details: lenti-FL-Ppara-transduced Ppara-null neurons; not with empty lenti-vector
T4 sequence (P23204 1-468): T1 sequence (P23204 1-468 Y314D/Y464D) with D314Y, D464Y

Y464D-PPARα = molecular target: T5, Y464D-PPARα (Mus musculus, UniProt P23204, Y464D); experiment: Thermal shift assay of Y464D-PPARα with ligands; assay type: binding
T5 sequence (P23204 1-468 Y464D): T1 sequence (P23204 1-468 Y314D/Y464D) with D314Y
Summary of the method: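 Differential scanning fluorimetry used purified Y464D-PPARα protein (0.5–1 μg per reaction) in kit thermal shift buffer with dye, with or without test compound. The real-time cycler ran 25°C for 2 min, then 70 cycles of 27°C 15 s/26°C 1 min with 1°C auto-increment. Signal was read on the ROX filter, and melting temperature (Tm) was derived.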

[3] = system: PPRE-driven luciferase activity; experiment: PPRE-luciferase assay in Ppara-null astrocytes transduced with empty vector; assay type: cell-based, mouse; details: 4 h
Summary of the method: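 Ppara-null astrocytes came from mixed glial cultures of 7-d-old pups. They were transduced 48 h with empty-vector lentivirions and transfected with tk-PPREx3-Luc reporter. After 24 h they were treated with different doses of test compound for 4 h, then luciferase activity was read. Values are mean ± SD of three independent experiments.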

[4] = Ppara-null hippocampal neurons transduced with lenti-Y314D/Y464D-Ppara
[5] = Ppara-null hippocampal neurons transduced with lenti-Y464D-Ppara

Compound | PPRE-luciferase activity (Y314D/Y464D-Ppara) | PPRE-luciferase activity (PPRE-luciferase activity; [4]) | PPRE-luciferase activity (PPRE-luciferase activity; [5]) | GC-MS peak after pull-down with PPARβ-LBD (PPARβ-LBD) | cytotoxicity (MTT) (primary mouse astrocytes) | ligand detected by GC-MS in nuclear extract (PPARα [1]) | binding to de novo-synthesized PPARα (immunoprecipitation, GC-MS) (PPARα [2]) | effect on Tm (Y464D-PPARα) | PPRE-driven luciferase activity [3]
CCCCCCCCCCCCCCCC(N)=O [HEX, hexadecanamide] | unable to stimulate PPRE-luciferase activity | completely abrogated the PPRE-luciferase activity | completely abrogated the PPRE-luciferase activity | did not exhibit any peak | significant level of cytotoxicity | low amount | found to be bound to de novo-synthesized PPARα | did not alter the Tm | remained unable to induce PPRE-driven luciferase activity
CCCCCCCCC=CCCCCCCCC(N)=O [OCT, 9-octadecenamide] | unable to stimulate PPRE-luciferase activity | completely abrogated the PPRE-luciferase activity | completely abrogated the PPRE-luciferase activity | did not exhibit any peak | significant level of cytotoxicity | low amount | found to be bound to de novo-synthesized PPARα | did not alter the Tm | remained unable to induce PPRE-driven luciferase activity
